Reference: ChEMBL document CHEMBL1148703, “Synthesis and antiviral evaluation of 6-(alkyl-heteroaryl)furo[2,3-d]pyrimidin-2(3H)-one nucleosides and analogues with ethynyl, ethenyl, and ethyl spacers at C6 of the furopyrimidine core” (J Med Chem, 2007)

How the values were obtained:
[1] = tested on: Human alphaherpesvirus 3; assay: Antiviral activity against thymidine kinase deficient VZV YS/R in HEL cells assessed as reduction of virus plaque formation after 5 days; type: functional, organism-based; settings: Human alphaherpesvirus 3, YS/R, 120 h
[2] = tested on: Human alphaherpesvirus 3; assay: Antiviral activity against TK+ VZV YS in HEL cells assessed as reduction of virus plaque formation after 5 days; type: functional, organism-based; settings: Human alphaherpesvirus 3, YS, 120 h
[3] = Cytotoxicity against HEL cells assessed as alteration in cell morphology after 3 days; type: cell-based; settings: human
[4] = biological target: T1, Thymidine kinase (Varicella-zoster virus (strain Dumas) (HHV-3) (Human herpesvirus 3), UniProt P09250); assay: Inhibition of VZV thymidine kinase; set-up: species or system Human alphaherpesvirus 3
T1 sequence (P09250 whole entry): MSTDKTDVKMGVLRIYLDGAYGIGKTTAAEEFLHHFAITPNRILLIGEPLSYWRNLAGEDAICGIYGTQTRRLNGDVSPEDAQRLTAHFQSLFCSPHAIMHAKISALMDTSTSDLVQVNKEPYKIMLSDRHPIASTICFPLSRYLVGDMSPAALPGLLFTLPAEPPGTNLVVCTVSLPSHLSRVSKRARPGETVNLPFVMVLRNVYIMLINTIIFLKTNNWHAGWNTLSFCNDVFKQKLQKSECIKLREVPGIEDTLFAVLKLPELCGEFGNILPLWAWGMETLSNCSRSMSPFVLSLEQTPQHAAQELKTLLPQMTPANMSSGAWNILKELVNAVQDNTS
Procedure, shortened: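 VZV TK enzyme assay in 50 mM Tris-HCl pH 8.0 with 2.5 mM MgCl2, 10 mM DTT, 2.5 mM ATP, 10 mM NaF, 1.0 mg/mL BSA and 1 µM [CH3-3H]dThd (0.1 µCi). Run 30 min at 37 °C, spotted on DE-81 discs, washed, radioactivity counted.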

[5] = tested on: Human alphaherpesvirus 3; assay: Antiviral activity against thymidine kinase deficient VZV 07/1 in HEL cells assessed as reduction of virus plaque formation after 5 days; type: functional, organism-based; settings: Human alphaherpesvirus 3, 07/1, HEL, 120 h
[6] = tested on: Human betaherpesvirus 5; assay: Antiviral activity against HCMV Davis in HEL cells assessed as reduction of virus plaque formation after 7 days; type: functional, organism-based; settings: Human betaherpesvirus 5, Davis, 168 h
Procedure, shortened: (§1)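 Confluent HEL fibroblasts were infected with HCMV at 100 pfu per well. After 2 h the residual virus was removed and medium with a range of compound concentrations was added (duplicate). Cells were incubated 7 days at 37 °C, then fixed with ethanol and stained with Giemsa. Virus-induced cytopathicity was scored microscopically, and EC50 was read from graphic plots of % cytopathicity versus concentration.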

[7] = Cytotoxicity against HEL cells after 3 days; type: cell-based; settings: human
Procedure, shortened: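 HEL cells were seeded at 5 × 10^3 cells/well and allowed to grow for 24 h. Medium containing graded compound concentrations was then added, followed by 3 days at 37 °C. Cell number was counted with a Coulter counter.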

[8] = tested on: Human betaherpesvirus 5; assay: Antiviral activity against HCMV AD169 in HEL cells assessed as reduction of virus plaque formation after 7 days; type: functional, organism-based; settings: Human betaherpesvirus 5, AD169, HEL, 168 h; procedure, shortened: as §1
[9] = tested on: Human alphaherpesvirus 3; assay: Antiviral activity against TK+ VZV OKA in HEL cells assessed as reduction of virus plaque formation after 5 days; type: functional, organism-based; settings: Human alphaherpesvirus 3, OKA, 120 h

Structure (SMILES) | EC50 [1] | EC50 [2] | MCC at 72 h [3] | IC50 [4] | EC50 [5] | EC50 [6] | CC50 at 72 h [7] | EC50 [8] | EC50 [9]
O=c1nc2oc(C#Cc3ccccc3)cc2cn1[C@H]1C[C@H](O)[C@@H](CO)O1 | > 140 µM | 99 µM | > 570 µM | 493 µM | > 140 µM | > 140 µM | > 570 µM | > 140 µM | ≥ 140 µM
CCCCCCc1cnc(-c2cc3cn([C@H]4C[C@H](O)[C@@H](CO)O4)c(=O)nc3o2)nc1 | > 100 µM | 0.71 µM | > 100 µM | 15 µM | > 100 µM | > 100 µM | > 50 µM | > 100 µM | 0.63 µM
CCCCCc1ccc(-c2cc3cn([C@H]4C[C@H](O)[C@@H](CO)O4)c(=O)nc3o2)cn1 | > 20 µM | 0.09 µM | 100 µM | 18 µM | > 20 µM | > 20 µM | > 50 µM | > 20 µM | 0.13 µM
Cc1ccc(C#Cc2cc3cn([C@H]4C[C@H](O)[C@@H](CO)O4)c(=O)nc3o2)cc1 |  | 41 µM | ≥ 510 µM |  | 36 µM | > 130 µM | 510 µM | 510 µM | 66 µM
CCCCCCCCC#Cc1cc2cn([C@H]3C[C@H](O)[C@@H](CO)O3)c(=O)nc2o1 |  |  |  | 217 µM |  |  |  |  | 
Nc1nc2c(ncn2COC(CO)CO)c(=O)[nH]1 [GANCICLOVIR] |  | 2.3 µM | > 200 µM |  |  | 8.7 µM | > 200 µM |  | 
CCCc1ccc(CCc2cc3cn([C@H]4C[C@H](O)[C@@H](CO)O4)c(=O)nc3o2)cc1 | > 130 µM | ≥ 50 µM | ≥ 130 µM | > 500 µM | > 50 µM | > 130 µM | > 130 µM | > 130 µM | > 130 µM
O=c1nc2oc(CCc3ccccc3)cc2cn1[C@H]1C[C@H](O)[C@@H](CO)O1 |  |  | > 560 µM |  | > 560 µM | > 560 µM | > 560 µM | > 560 µM | 380 µM
CCCCCc1ccc(-c2cc3cn([C@H]4C[C@H](O)[C@@H](CO)O4)c(=O)nc3o2)nc1 | > 100 µM |  | > 100 µM | 4.2 µM | > 100 µM | > 100 µM | > 50 µM | > 100 µM | 0.07 µM
CCCCCCc1ccc(-c2cc3cn([C@H]4C[C@H](O)[C@@H](CO)O4)c(=O)nc3o2)nc1 | 70 µM | 0.045 µM | > 100 µM | 3.7 µM | > 100 µM | > 100 µM | > 50 µM | > 100 µM | 0.06 µM
CCCCCc1ccc(C#Cc2cc3cn([C@H]4C[C@H](O)[C@@H](CO)O4)c(=O)nc3o2)cc1 |  | 19 µM | 470 µM |  | 71 µM | 11 µM | 110 µM | 13 µM | 17 µM
CCCCCCc1ccc(-c2cc3cn([C@H]4C[C@H](O)[C@@H](CO)O4)c(=O)nc3o2)cn1 | > 20 µM | 0.09 µM | 100 µM | 30 µM | > 20 µM | > 20 µM | > 50 µM | > 20 µM | 0.14 µM
CCCCCc1ccc(-c2cc3cn([C@H]4C[C@H](O)[C@@H](CO)O4)c(=O)nc3o2)cc1 [CF1743] |  |  | > 1.3 µM |  |  |  |  |  | 
CCCCCCCCCCc1cc2cn([C@H]3C[C@H](O)[C@@H](CO)O3)c(=O)nc2o1 | > 51 µM | 0.066 µM | ≥ 130 µM | ≥ 500 µM | > 51 µM | 64 µM | > 510 µM | > 130 µM | 0.094 µM
CCCCCc1ccc(CCc2cc3cn([C@H]4C[C@H](O)[C@@H](CO)O4)c(=O)nc3o2)cc1 |  |  | ≥ 470 µM |  | > 120 µM | > 120 µM | > 470 µM | > 120 µM | 18 µM
O=c1[nH]c(=O)n([C@H]2C[C@H](O)[C@@H](CO)O2)cc1/C=C/Br [BRIVUDINE] | ≥ 130 µM | 0.01 µM | > 150 µM |  | ≥ 99 µM |  | > 150 µM |  | 0.01 µM
Cc1ccc(CCc2cc3cn([C@H]4C[C@H](O)[C@@H](CO)O4)c(=O)nc3o2)cc1 |  |  | 540 µM |  | > 140 µM | > 540 µM | > 540 µM | > 540 µM | > 140 µM
CCCc1ccc(C#Cc2cc3cn([C@H]4C[C@H](O)[C@@H](CO)O4)c(=O)nc3o2)cc1 | > 50 µM | 27 µM | 87 µM |  | > 50 µM | 8.7 µM | > 120 µM | 15 µM | 41 µM
CCCC#Cc1ccc(-c2cc3cn([C@H]4C[C@H](O)[C@@H](CO)O4)c(=O)nc3o2)cn1 | > 20 µM | 0.06 µM | ≥ 100 µM | 2.9 µM | > 20 µM | > 20 µM | > 50 µM | > 20 µM | 0.09 µM
CCCCc1ccc(-c2cc3cn([C@H]4C[C@H](O)[C@@H](CO)O4)c(=O)nc3o2)nc1 | > 100 µM | 0.36 µM | > 100 µM | 34 µM | > 100 µM | > 100 µM | > 50 µM | > 100 µM | 0.23 µM
CCCCCCCC/C=C/c1cc2cn([C@H]3C[C@H](O)[C@@H](CO)O3)c(=O)nc2o1 | 26 µM | 0.72 µM | ≥ 120 µM | 65 µM | > 48 µM | 8.4 µM | 230 µM | 22 µM | 1.2 µM
Nc1nc2c(ncn2COCCO)c(=O)[nH]1 [ACYCLOVIR] |  |  | > 220 µM |  |  |  | > 890 µM |  | 
CCCCCc1cnc(-c2cc3cn([C@H]4C[C@H](O)[C@@H](CO)O4)c(=O)nc3o2)nc1 | > 100 µM | 2 µM | > 100 µM | 24 µM | > 100 µM | > 100 µM | > 50 µM | > 100 µM | 1.9 µM
